Source: ChEMBL document CHEMBL1145409, “New sst4/5-selective somatostatin peptidomimetics based on a constrained tryptophan scaffold” (J Med Chem, 2007)
pEC50, pIC50: −log10 of the molar value.

Experiments:
[1] = molecular target: Somatostatin receptor type 4 (Homo sapiens, UniProt P31391); assay: Displacement of [125I][Leu8-D-Trp22, Tyr25]-SRIF28 from human SST4 receptor
How it was run: (§1)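 Membrane pellets from CHO-K1 or CCL39 cells stably expressing the human receptor subtype, cut as 20 µm sections on slides for receptor autoradiography. Full displacement of [125I]-[Leu8,D-Trp22,Tyr25]-SRIF-28 by unlabeled compound at 0.1–1000 nmol/L, SRIF-28 run in parallel. Quantified by image analysis against calibrated isotope tissue standards to give IC50; mean ± SEM of 2–4 independent repetitions.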

[2] = molecular target: Somatostatin receptor type 1 (Homo sapiens, UniProt P30872); assay: Displacement of [125I][Leu8-D-Trp22, Tyr25]-SRIF28 from human SST1 receptor; how it was run: as §1
Sequence of Somatostatin receptor type 1 (P30872 whole entry): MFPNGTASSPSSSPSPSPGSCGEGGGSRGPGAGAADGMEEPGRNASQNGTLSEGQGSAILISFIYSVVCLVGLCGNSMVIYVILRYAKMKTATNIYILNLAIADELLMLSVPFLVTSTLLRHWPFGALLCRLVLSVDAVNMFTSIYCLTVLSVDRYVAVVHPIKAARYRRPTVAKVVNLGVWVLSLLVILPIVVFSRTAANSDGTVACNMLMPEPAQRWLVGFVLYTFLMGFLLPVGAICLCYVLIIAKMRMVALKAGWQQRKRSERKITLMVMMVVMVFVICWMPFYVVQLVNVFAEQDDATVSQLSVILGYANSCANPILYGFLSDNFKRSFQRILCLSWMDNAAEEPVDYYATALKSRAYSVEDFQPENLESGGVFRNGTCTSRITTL

[3] = molecular target: Somatostatin receptor type 2 (Homo sapiens, UniProt P30874); assay: Displacement of [125I][Leu8-D-Trp22, Tyr25]-SRIF28 from human SST2 receptor; how it was run: as §1
Sequence of Somatostatin receptor type 2 (P30874 whole entry): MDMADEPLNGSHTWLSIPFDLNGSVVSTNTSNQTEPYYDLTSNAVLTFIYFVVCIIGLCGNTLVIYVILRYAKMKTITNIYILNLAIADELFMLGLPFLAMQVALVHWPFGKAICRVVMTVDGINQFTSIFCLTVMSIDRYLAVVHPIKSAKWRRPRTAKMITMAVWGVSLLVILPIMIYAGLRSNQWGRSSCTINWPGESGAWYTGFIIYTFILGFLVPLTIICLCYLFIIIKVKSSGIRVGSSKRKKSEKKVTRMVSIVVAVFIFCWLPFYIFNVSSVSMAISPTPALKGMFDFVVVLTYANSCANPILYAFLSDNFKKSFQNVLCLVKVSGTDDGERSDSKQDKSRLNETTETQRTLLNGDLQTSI

[4] = molecular target: Somatostatin receptor type 3 (Homo sapiens, UniProt P32745); assay: Displacement of [125I][Leu8-D-Trp22, Tyr25]-SRIF28 from human SST3 receptor; how it was run: as §1
Sequence of Somatostatin receptor type 3 (P32745 whole entry): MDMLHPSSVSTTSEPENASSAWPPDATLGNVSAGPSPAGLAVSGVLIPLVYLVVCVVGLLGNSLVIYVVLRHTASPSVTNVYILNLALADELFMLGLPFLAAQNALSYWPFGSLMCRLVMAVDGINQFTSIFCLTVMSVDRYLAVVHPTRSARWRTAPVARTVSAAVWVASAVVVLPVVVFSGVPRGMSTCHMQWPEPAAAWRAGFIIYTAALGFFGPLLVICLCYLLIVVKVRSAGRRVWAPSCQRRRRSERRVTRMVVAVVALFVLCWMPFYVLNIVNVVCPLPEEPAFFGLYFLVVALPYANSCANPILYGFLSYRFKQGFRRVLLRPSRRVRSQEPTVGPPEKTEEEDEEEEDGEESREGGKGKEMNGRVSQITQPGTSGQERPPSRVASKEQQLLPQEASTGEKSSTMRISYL

[5] = molecular target: T1, Somatostatin receptor type 5 (Homo sapiens, UniProt P35346); assay: Displacement of [125I][Leu8-D-Trp22, Tyr25]-SRIF28 from human SST5 receptor; how it was run: as §1
T1 sequence (P35346 whole entry): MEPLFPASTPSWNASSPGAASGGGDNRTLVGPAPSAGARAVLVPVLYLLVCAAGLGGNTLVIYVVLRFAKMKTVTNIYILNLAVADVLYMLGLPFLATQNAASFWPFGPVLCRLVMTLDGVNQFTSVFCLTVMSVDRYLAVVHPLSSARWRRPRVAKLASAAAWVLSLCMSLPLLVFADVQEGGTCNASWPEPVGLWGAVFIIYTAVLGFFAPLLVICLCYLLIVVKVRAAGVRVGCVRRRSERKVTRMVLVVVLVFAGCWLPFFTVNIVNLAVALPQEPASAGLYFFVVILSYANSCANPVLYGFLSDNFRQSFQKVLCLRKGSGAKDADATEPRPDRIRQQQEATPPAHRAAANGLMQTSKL

[6] = molecular target: T1, Somatostatin receptor type 5; assay: Agonist activity at human SST5 receptor expressed in CHOK1 cells assessed as effect on forskolin-induced cAMP production; assay type: functional, cell-based, CHO-K1
How it was run: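 Stably transfected sst5 CHO-K1 cells preincubated 30 min at 37 °C in medium with 0.5 mM IBMX, then 30 min at 37 °C with 0.5 mM IBMX, with or without 10 µM forskolin and graded compound concentrations. Cells lysed; cAMP measured by scintillation proximity assay, expressed as % stimulation over nonstimulated level. EC50 from nonlinear regression of dose-response curves; three experiments, triplicate wells.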

Sequence of Somatostatin receptor type 4 (P31391 whole entry): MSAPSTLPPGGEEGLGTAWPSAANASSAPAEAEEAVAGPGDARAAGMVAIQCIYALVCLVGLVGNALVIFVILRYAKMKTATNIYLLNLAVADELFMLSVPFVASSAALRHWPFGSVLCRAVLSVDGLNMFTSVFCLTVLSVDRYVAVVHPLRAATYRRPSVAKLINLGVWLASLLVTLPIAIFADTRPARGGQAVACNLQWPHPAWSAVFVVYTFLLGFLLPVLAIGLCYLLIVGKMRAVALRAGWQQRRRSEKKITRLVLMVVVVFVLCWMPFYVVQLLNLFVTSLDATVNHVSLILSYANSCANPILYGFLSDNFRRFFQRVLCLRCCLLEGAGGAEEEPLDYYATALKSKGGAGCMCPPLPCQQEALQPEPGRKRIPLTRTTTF

SMILES | pIC50 [1] | pIC50 [2] | pIC50 [3] | pIC50 [4] | pIC50 [5] | pEC50 [6]
NCCCCCN1Cc2[nH]c3ccccc3c2C[C@@H](NC(=O)Cc2ccccc2)C1=O | 7.12 | < 6.00 | < 6.00 | < 6.00 | 6.61 | 
NCCCC[C@@H](C(=O)NCc1ccccc1)N1Cc2[nH]c3ccccc3c2C[C@@H](NC(=O)CC(c2ccccc2)c2ccccc2)C1=O | 7.14 | 7.05 | 6.99 | 6.16 | 8.10 | 
NCCCCCN1Cc2[nH]c3ccccc3c2C[C@@H](NC(=O)CC(c2ccccc2)c2ccccc2)C1=O | 6.89 | < 6.00 | 6.45 | < 6.00 | 6.50 | 
NCCCC[C@@H](C(=O)NCc1ccccc1)N1Cc2[nH]c3ccccc3c2C[C@@H](NC(=O)Cc2ccccc2)C1=O | 8.48 | 6.63 | 7.08 | 6.60 | 8.92 | 7.89
